Source: PubChem (several laboratories)
Hits are enriched below; roughly 1.1% of the tested compounds scored in any of these assays.
procasp3 activ – activates human procaspase-3; AID 463141; actives 0.11% (n = 330,000); activation, % at 8.5 µM; recombinant procaspase-3 D3A, Ac-DEVD-pNA absorbance 405 nm; P42574;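 active = activation above the mean of all tested compounds plus 3 SD, cut at about 21% in these data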
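Assay system – Procaspase-3 D3A mutant, all three cleavage aspartates alanine · Controls – DMSO-only low control, 5 µM PC-3 D3A high control · Schedule – 1 h compound preincubation, 2 h substrate hydrolysis at 25 °C · Signal – 405 nm absorbance of p-nitroaniline, reads at 0 and 120 min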
T cell modulator – T cell immune modulators affecting CD8 T cell-vesicle binding; actives 0.068% (n = 330,000); response (vesicle binding), % at 7 µM; 2C CD8+ T cell-vesicle binding, flow cytometry; stronger effect = lower value;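 active = response, share of CD8 T cells binding vesicles, and their 90th percentile fluorescence all below set limits, cut at about 80% in these data, passing the limit was not always enough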;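 also: values below 100% mean blocked vesicle binding to the CD8+ T cells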
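Assay system – 2C mouse CD8+ T cells · Also added – QL9-loaded Drosophila micro-vesicles · Timing – Cell–vesicle co-incubation 1.5 h at 37 °C, staining 20 min on ice · Signal – flow cytometry of vesicle-bound cells · Measure – percent CD8+ FL2 mean versus row control · Controls – Peptide-free naked vesicles (low) and QL9 vesicles with 0.7% DMSO vehicle (high)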
aDG glyco act – increases alpha dystroglycan glycosylation | Pro5-aDG cells, alpha-DG glycosylation AlphaScreen (IIH6); 0% Pro5, 100% B10-LARGE cell signal | activation, % at 10 µM | actives 0.22% (n = 360,000);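 active = activation of at least 8% versus controls, or a plate z-score of at least 8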;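 also: Pro5 are CHO cells carrying HIG-tagged alpha-DG that lacks glycosylation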
procasp7 counter – counter-screen for procaspase-3 activators: activators of human procaspase-7; P55210; recombinant procaspase-7, Ac-DEVD-pNA absorbance 405 nm; D23A/D198A/D206A triple mutant, cannot self-cleave; scale: DMSO 0, 5 µM enzyme 100; activation, % at 8.5 µM; actives 0.093% (n = 330,000); AID 463210;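 active = percent activation above the screen-wide mean plus 3 SD, cut at about 25% in these data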
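buffer or medium = Zinc-free HEPES/NaCl buffer, pH 7.4 | material = Procaspase-7 triple mutant (PC-7 D3A) | input = 2 µM procaspase-7 mutant as dispensed | signal = Epi-absorbance of released pNA at 405 nm, two timepoints | timing = 1 h preincubation, 2 h reaction | replicates = singlicate compound testing | evaluation = % activation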
CaV13 FRET inh – Disruptors of the CACNA1D IQ motif to Ca2+-dependent inactivation inhibitor domain association, primary screening, Förster resonance energy transfer in intact living … | HEK cells, CFP/YFP FRET ICDI-IQ, plate reader, 10 min; percent FRET-ratio fall versus neutral wells | inhibition, % at 12.3 µM | actives 0.098% (n = 340,000) | AID 743397;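 active = mean replicate inhibition of at least 30% and at least 1% of replicates passing that level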
GRK2 aptamer HTS – inhibitors of human GRK2 displacing RNA aptamer | P25098 | bead flow cytometry, FAM-aptamer displacement from GRK2 | actives 0.59% (n = 330,000) | inhibition of aptamer binding, % at 10 µM;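 active = inhibition of aptamer binding above 40%, roughly 3 SD of noise, on plates passing a quality check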;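 also: median bead fluorescence of bound FAM aptamer so fluorescent compounds give negative values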
Target sequence (P25098 whole entry, looked up): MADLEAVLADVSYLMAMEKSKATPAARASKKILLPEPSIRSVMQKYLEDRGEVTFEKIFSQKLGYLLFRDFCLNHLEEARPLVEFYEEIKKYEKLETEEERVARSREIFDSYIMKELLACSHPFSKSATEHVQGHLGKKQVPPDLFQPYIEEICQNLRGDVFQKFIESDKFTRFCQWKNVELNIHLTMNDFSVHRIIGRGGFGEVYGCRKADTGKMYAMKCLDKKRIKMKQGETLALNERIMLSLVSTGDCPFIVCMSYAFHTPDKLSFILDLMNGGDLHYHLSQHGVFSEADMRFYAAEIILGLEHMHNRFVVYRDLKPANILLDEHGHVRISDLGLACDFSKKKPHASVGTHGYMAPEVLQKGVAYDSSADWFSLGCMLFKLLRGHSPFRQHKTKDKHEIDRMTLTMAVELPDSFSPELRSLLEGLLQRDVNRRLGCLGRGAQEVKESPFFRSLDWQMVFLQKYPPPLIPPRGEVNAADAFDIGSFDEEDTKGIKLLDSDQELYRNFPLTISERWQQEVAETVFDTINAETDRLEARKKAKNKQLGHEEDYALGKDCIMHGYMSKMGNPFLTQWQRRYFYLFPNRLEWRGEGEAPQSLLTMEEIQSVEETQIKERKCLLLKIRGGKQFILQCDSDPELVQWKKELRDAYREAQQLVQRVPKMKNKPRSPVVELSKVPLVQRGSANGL
GRK2 CP1 – confirmation of human GRK2 inhibitors displacing RNA aptamer | actives 4% (n = 2,000) | AID 504451 | shares compounds with GRK2 aptamer HTS | bead-bound GRK2, FAM-aptamer displacement, flow cytometry | aptamer displacement, % at 10 µM;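 active = aptamer displacement above 40%, near three times the noise of non-fluorescent compounds, on plates passing quality checks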;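 also: negative values mostly reflect intrinsic compound fluorescence rather than true enhancement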
Aptamer quench 1 – fluorescent aptamer quenching in GRK2 counter-screen dose response | shares compounds with GRK2 aptamer HTS | Fluorescent RNA aptamer beads, flow cytometry; stronger effect = higher value | fluorescence change (kMESF span), kMESF (test concentration not listed) | 110 tested, under 10 active | AID 504521;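 active = compounds whose bead fluorescence drops by more than 37 kMESF across the dose range, marking them as dye quenchers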
FAM quench CP1 – aptamer fluorescence quenching in GRK2 counter-screen; fluorescence response (% of DMSO), % at 10 µM; Carboxyfluorescein RNA aptamer on beads, flow cytometry quenching; stronger effect = lower value; 2,000 tested, under 10 active; shares compounds with GRK2 aptamer HTS;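 active = compounds that quench the bead-bound fluorescent RNA probe, cutting fluorescence to under half of the solvent control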;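 also: counterscreen run without GRK2 so only probe quenching by compound is measured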
GRK2 confirm 2 – human GRK2 inhibition confirmation, cherry pick 2. shares compounds with GRK2 aptamer HTS. bead-bound GRK2, FAM-aptamer displacement, flow cytometry. inhibition of aptamer binding, % at 10 µM. 360 tested, under 10 active. AID 504782;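 active = inhibition of aptamer binding above 40%, about triple the noise seen with nonglowing compounds, on plates passing quality control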;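 also: negative values mostly come from compounds that fluoresce themselves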
FAM quench CP2 – quenches fluorescent RNA aptamer, GRK2 hit artifact; shares compounds with GRK2 aptamer HTS; carboxyfluorescein RNA aptamer beads, flow cytometry quenching; stronger effect = lower value; fluorescence response vs DMSO, % at 10 µM; 360 tested, under 10 active;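 active = response vs DMSO under 50%, meaning signal dropped by over half, treated as fluorescence quencher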;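 also: labelled aptamer on streptavidin beads without GRK2 as a quench counter-screen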
Numbers stand for hits; . = inactive; / = no result shown.

SMILES | procasp3 activ | T cell modulator | aDG glyco act | procasp7 counter | CaV13 FRET inh | GRK2 aptamer HTS | GRK2 CP1 | FAM quench CP1 | others
CC(C)C(c1nnnn1C1CCCCC1)N1CCOCC1 (stereo not drawn) | . | . | . | . | . | . | / | /
COC(=O)c1cc(Cl)nc2ccccc12 | . | . | . | . | . | 87 | . | .
Cc1cc(=O)n2nc(N3CCCC(C(=O)NCc4ccccc4Cl)C3)sc2n1 (stereo not drawn) | . | . | . | . | . | . | . | .
O=C(NN1C(=O)/C(=C/C=C/c2ccco2)SC1=S)c1ccncc1 | . | . | . | . | . | 79 | . | .
CCOc1ccc2nc(NC(=O)CCn3cccc3)sc2c1 | . | . | . | . | . | . | . | .
CN(c1ccccc1)S(=O)(=O)c1ccc(C(=O)NCc2ccco2)cc1 | / | / | . | / | . | / | / | /
C=CCNC(=O)c1onc(CSc2ccc(F)c(F)c2)c1C(=O)NCC=C | . | . | . | . | . | 53.0 | . | .
O=C(C[n+]1cccc(C(=O)N/N=C/c2ccc(Br)cc2)c1)c1ccccc1 | . | . | . | . | . | 89.0 | . | .
CN=C(C)/C(C(=O)OC)=C(/O)c1ccc(Cl)cc1Cl | . | . | . | . | . | . | / | /
CN(C)c1nc(C(F)(F)F)cc(=O)[nH]1 | . | . | . | . | . | . | / | /
O=C(NCC(F)(F)F)c1ccc(S(=O)(=O)Nc2ccccc2N2CCCC2)cc1 | . | . | . | . | . | 89.0 | . | .
CCc1cc2c(nc1CC)CCCN2S(=O)(=O)c1c(C)noc1C | / | / | / | / | . | / | / | /
CC1(C)C2CC=C(/C=N/NC(=O)c3ccc(O)cc3)C1C2 (stereo not drawn) | . | . | . | . | . | 74.0 | . | .
CC(C)C(c1nnnn1C(C)(C)C)N1CCOCC1 (stereo not drawn) | . | . | . | . | / | 47 | . | .
COCCCNC(=O)CCCN1C(=O)c2cccnc2Sc2ccccc21 | . | . | . | . | . | . | / | /
Cc1cc(C)c(C)c(S(=O)(=O)N2CCN(C(=O)c3cc(S(=O)(=O)N4CCOCC4)ccc3F)CC2)c1C | . | . | . | . | . | . | . | .
Cc1cc(C)n(-c2nc(NCCN(C)C)c3c4c(sc3n2)CCCC4)n1 | . | . | . | . | . | . | / | /
Cc1ccccc1-c1ccc2c(c1)[C@@H]1C[C@H](N(C)C(=O)Nc3ccccc3)[C@H]([C@H](C)O)CN1CC2 | / | / | / | / | . | / | / | /
CN(C)C(=O)CCc1ccc2c3c([nH]c2c1)[C@]1(C)[C@@H](C(=O)N2CCCCC2)C[C@H](CC(=O)NCc2ccco2)C(=O)N1CC3 | . | / | . | . | . | . | / | /
COc1ccc(-c2c(NC(=O)CC(C)C)n(C)c3ccccc3c2=O)cc1OC | . | . | . | . | . | 87 | . | .
c1cncc(Oc2ccc(NCCc3c[nH]c4ccccc34)cc2)c1 | / | / | / | / | . | / | / | /
CCOC(=O)C(NC(C)=O)C(=O)Nc1ccc(C)cc1C (stereo not drawn) | . | . | . | . | . | 50 | . | .
Cc1ccc(-c2cc3nc(-c4ccccc4)cc(N4CCC5(CC4)OCCO5)n3n2)cc1 | . | . | . | . | / | . | / | /
O=C(c1cc(COc2ccc3ncccc3c2)on1)N1CCCC1 | . | . | . | . | . | . | / | /
COc1ccc2[nH]c3c(=O)n(/N=C/c4ccc(OC)c(CN5CCCC5)c4)c(C)nc3c2c1 | . | . | . | . | . | 59 | . | .
SMILES | procasp3 activ | T cell modulator | aDG glyco act | procasp7 counter | CaV13 FRET inh | GRK2 aptamer HTS | GRK2 CP1 | FAM quench CP1 | others
Cc1n(CC(=O)c2ccc(F)cc2)c2ccccc2[n+]1C | . | . | . | . | . | . | / | /
COc1cccc(/C=C2/Sc3ccc(C(=O)NC4CC4)cc3NC2=O)c1 | / | / | / | / | . | / | / | /
CC12CCC(=O)C=C1CCC1C2C(O)CC2(C)C(c3csc(N)n3)CCC12 (stereo not drawn) | / | / | . | / | . | / | / | /
CCOC(=O)Nc1ccc(C)cc1C | . | . | . | . | / | . | / | /
COc1ccc(OCCCC(=O)OC(C)C(=O)Nc2ccc(S(N)(=O)=O)cc2)cc1 (stereo not drawn) | . | . | . | . | . | . | / | /
COC(=O)Nc1ccc(S(=O)(=O)N2CCN(c3ccc(F)cc3)CC2)cc1 | . | . | . | . | . | 50.0 | . | .
CCCCCCCCN1C(=O)[C@@H](CC(=O)NCCCCc2ccccc2)C[C@@]2(C(=O)OC)C1=C[C@H](C(C)(C)C)O[C@@H]2C | / | / | / | / | . | / | / | /
C=CCc1c(C)nc(-c2ccccc2)nc1Nc1ccc(O)cc1 | . | . | . | . | . | 100.0 | / | / | GRK2 confirm 2=.;FAM quench CP2=.
CC(=O)C1=C(C)N(CC(C)C)C(=S)NC1c1ccc(Br)cc1 (stereo not drawn) | / | / | / | / | . | / | / | /
O=C(N/N=C/c1cccnc1)c1cc(O)c(O)c(O)c1 | . | . | . | . | . | 44 | . | .
CC1(C)Cc2ccccc2-c2nnc(-c3cccnc3)n21 | . | . | . | . | . | 100.0 | / | / | GRK2 confirm 2=.;FAM quench CP2=.
Cc1ccccc1C(=O)NCCc1nnc(SCC(=O)Nc2nc(-c3ccccc3)cs2)n1C | . | . | . | . | . | 55 | . | .
O=C(NC1CCCCC1)c1cccc(COCC(F)(F)F)c1 | . | . | . | . | . | . | / | /
